Bioassay records from PubChem.
TRPC6 inhibitor = mouse TRPC6 channel inhibition. hit rate 1.1% among 310,000. B-score at 10 µM. HEK293-TRPC6, membrane potential dye, ACh-evoked depolarization; stronger effect = lower value;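 active = B-score under library mean minus 3 SD, initial fluorescence not abnormally high, positive integrated signal ratio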;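 note: B-score derived from integrated fluorescence ratio over the kinetic read; more negative B-score means stronger inhibition of depolarization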
Target sequence (Q61143 whole entry, looked up): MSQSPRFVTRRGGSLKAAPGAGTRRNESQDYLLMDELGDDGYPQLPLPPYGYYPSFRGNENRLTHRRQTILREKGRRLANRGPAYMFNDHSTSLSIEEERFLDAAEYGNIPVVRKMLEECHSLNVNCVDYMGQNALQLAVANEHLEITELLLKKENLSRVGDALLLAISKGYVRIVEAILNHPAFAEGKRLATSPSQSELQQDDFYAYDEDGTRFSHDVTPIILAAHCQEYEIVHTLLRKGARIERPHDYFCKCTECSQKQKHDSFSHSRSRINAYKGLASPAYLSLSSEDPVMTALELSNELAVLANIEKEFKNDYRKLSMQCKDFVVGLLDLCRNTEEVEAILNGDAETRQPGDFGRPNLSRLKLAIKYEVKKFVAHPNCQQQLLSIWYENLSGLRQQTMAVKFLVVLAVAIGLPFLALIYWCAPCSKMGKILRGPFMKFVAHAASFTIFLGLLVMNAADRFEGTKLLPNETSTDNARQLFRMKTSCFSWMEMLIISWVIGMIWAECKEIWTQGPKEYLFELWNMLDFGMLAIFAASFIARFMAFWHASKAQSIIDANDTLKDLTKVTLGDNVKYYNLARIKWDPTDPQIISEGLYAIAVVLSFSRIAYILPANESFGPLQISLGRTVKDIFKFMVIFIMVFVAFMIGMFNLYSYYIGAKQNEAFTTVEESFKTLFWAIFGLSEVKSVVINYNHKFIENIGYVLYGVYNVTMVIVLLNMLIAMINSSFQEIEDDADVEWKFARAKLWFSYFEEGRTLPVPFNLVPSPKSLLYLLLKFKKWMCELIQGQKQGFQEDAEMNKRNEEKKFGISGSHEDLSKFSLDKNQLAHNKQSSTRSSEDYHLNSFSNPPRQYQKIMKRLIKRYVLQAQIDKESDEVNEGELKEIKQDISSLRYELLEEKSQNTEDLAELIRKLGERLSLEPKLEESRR
TRPC6 activator = activators of mouse TRPC6 channel; HEK293-TRPC6 membrane potential dye fluorescence; stronger effect = higher value; Q61143; hit rate 0.13% among 310,000; B-score at 10 µM;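 active = B-score of the integrated fluorescence ratio above library mean plus 3 SD, and starting fluorescence ratio within library mean plus 5 SD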;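 note: higher score means more depolarization so channel activation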
Kir21 inh = Kir2.1 (mouse) channel inhibition; P35561; HEK293-Kir2.1, FluxOR thallium flux fluorescence; stronger effect = lower value; B-score at 10 µM; hit rate 0.85% among 310,000;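 active = fluorescence ratio B-score at or below minus 3 SD of library scores, with starting-brightness B-score within 2 SD, cut at about -4.2 in these data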;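 note: channel flux triggered by added potassium and thallium sulfate stimulus; B-score of peak minus minimum fluorescence over baseline after thallium stimulus; more negative B-score means stronger Kir2.1 block with less thallium influx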
TRPC4 inh = inhibitors of mouse TRPC4 channel | B-score at 10 µM | Q9QUQ5 | hit rate 0.39% among 300,000 | HEK293 TRPC4beta/mu-opioid, DAMGO-evoked Fluo4 calcium flux; stronger effect = lower value | AID 2247;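 active = B-score over 3 SD under the library average, no early fluorescence shift, positive overall ratio signal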
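material = TRPC4beta/mu-opioid receptor HEK293 cell line | probe or stimulus = sequential submaximal and maximal DAMGO stimulation | compound dosing = one concentration per compound | measured by = Fluo4 Ca2+ flux fluorescence | evaluation = integrated fluorescence ratio relative to baseline, converted to per-well B score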
TRPC4 act = TRPC4 (mouse) channel activation. B-score at 10 µM. HEK293 TRPC4beta/mu-opioid, Fluo4 calcium fluorescence; stronger effect = higher value. Q9QUQ5. hit rate 0.49% among 310,000. AID 2237;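 active = B-score above 5 SD of library B-scores, and initial fluorescence ratio not above library mean plus 5 SD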;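 note: positive B-score marks a calcium rise read as TRPC4 activation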
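Material: HEK293 stable line with TRPC4beta plus mu-opioid receptor; technique: Fluo4 calcium-sensitive dye fluorescence, kinetic, 1 Hz baseline; timing: Fluo4 dye loading 45 min at room temperature, 110 s recording; controls: assay buffer as low control, maximal DAMGO as high control; read-out: integrated baseline-normalised fluorescence ratio, converted to per-well B score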
TRPC4 potent = TRPC4 (mouse) allosteric potentiation | Q9QUQ5 | HEK293 TRPC4beta/mu-opioid, DAMGO EC20, Fluo-4 Ca2+ flux; stronger effect = higher value | B-score at 10 µM | hit rate 0.42% among 310,000;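 active = B-score of calcium response area above 5 SD of library B-scores, with initial fluorescence ratio within 5 SD of library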;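 note: B-score of integrated fluorescence ratio over time as area under calcium response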
TRPC4 spec 2 = second selectivity test of TRPC6 inhibitors: effect on mouse TRPC4. shares compounds with TRPC6 inhibitor. HEK293 TRPC4/MOR, membrane potential dye fluorescence; channel activated by saturating DAMGO dose. inhibition, % at 10 µM. hit rate 42% among 920. AID 2776;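 active = compounds whose fluorescence signal differed from control wells by over 3 SD, either direction, in both duplicate plates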
TRPC4 spec = selectivity of TRPC6 inhibitors: effect on mouse TRPC4 | shares compounds with TRPC6 inhibitor | AID 2777 | activity change, negative = inhibition, % at 10 µM | hit rate 61% among 920 | HEK293 TRPC4/mu-opioid, membrane potential fluorescence;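 active = rise or fall in signal beyond 3 SD of buffer-only wells in both replicate plates, either sign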;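 note: integrated kinetic ratio of fluorescence range over baseline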
HEK293 MPD ctr 2-1 = second check of TRPC6 inhibitor effects in parental HEK293 cells; parental HEK293 membrane potential dye fluorescence; maximal acetylcholine challenge after compound addition; signal change vs control, % at 10 µM; shares compounds with TRPC6 inhibitor; hit rate 31% among 920; AID 2779;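 active = membrane potential signal moving either way by over 3 SD of the maximum-effect control, in both duplicate plates, meaning non-specific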
HEK293 MPD ctr-1 = parental HEK293 nonspecific activity of TRPC6 inhibitors | shares compounds with TRPC6 inhibitor | parental HEK293 membrane potential dye fluorescence | membrane potential signal change, % at 10 µM | hit rate 60% among 920 | AID 2780;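 active = membrane potential signal shifting up or down by more than 3 SD of buffer-only wells, on both duplicate plates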
HEK293 MPD ctr-2 = counter-screen for TRPC6 modulators: effect in parental HEK293 cells; shares compounds with TRPC6 inhibitor; membrane potential dye fluorescence; membrane potential signal change, % at 10 µM; hit rate 51% among 2,400; AID 488924;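 active = membrane potential signal moves up or down beyond 5 SD from buffer-only wells, on both duplicate plates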
HEK293 MPD ctr 2-2 = parental HEK293 nonspecific activity of TRPC6 modulators, second screen | shares compounds with TRPC6 inhibitor | hit rate 14% among 2,400 | membrane potential dye fluorescence; after compound, maximal acetylcholine stimulation | inhibition, % at 10 µM;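 active = membrane potential signal drops by more than 5 SD from the mean control signal, in both duplicate plates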;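 note: plate controls were acetylcholine ECmax control wells for no effect and buffer only wells for full effect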
TRPC4/MOR mod = mouse TRPC4 off-target activity of TRPC6 modulators. shares compounds with TRPC6 inhibitor. HEK293 TRPC4/mu-opioid, membrane potential fluorescence. percent change from control (negative = decrease, positive = increase), % at 10 µM. hit rate 69% among 2,400;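 active = membrane potential signal moved up or down beyond 5 SD of buffer control wells, in both duplicate plates, actives on both sides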;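 note: plate controls were assay buffer wells for no effect and DAMGO maximal-effect wells for full effect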
TRPC4/MOR inh 2 = second check of whether TRPC6 modulators also affect mouse TRPC4; shares compounds with TRPC6 inhibitor; HEK293 TRPC4/mu-opioid, membrane potential dye fluorescence; stimulated with maximal-effect DAMGO; inhibition, % at 10 µM; hit rate 55% among 2,400;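 active = drop in membrane potential signal beyond 5 SD of the control wells in both duplicate plates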;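 note: TRPC4 counter screen for TRPC6 hits run under conditions tuned for TRPC6 not TRPC4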
TRPC6 block conf = confirmation of mouse TRPC6 inhibitors | hit rate 43% among 3,300 | HEK293-TRPC6, membrane potential dye, ACh-evoked depolarization | shares compounds with TRPC6 inhibitor | inhibition, % at 10 µM;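 active = fluorescence ratio falls more than 5 SD below the full-stimulation control mean, in both duplicate runs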;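 note: integrated fluorescence ratio of peak minus minimum over baseline after agonist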
TRPC6 act confirm = mouse TRPC6 activator confirmation | shares compounds with TRPC6 inhibitor | HEK293-TRPC6 membrane potential dye fluorescence, FDSS | activation, % at 10 µM | hit rate 11% among 2,800;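 active = ratio signal rise beyond 5 SD above unstimulated control wells' mean, seen in both duplicate runs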;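 note: plate controls were buffer EC0 wells for no effect and acetylcholine ECmax response for full effect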
* = called active by the depositor; i = inactive; · = not tested or not shown. Hits are enriched below; roughly 2.9% of the tested compounds scored in any of these assays.

SMILES	TRPC6 inhibitor	TRPC6 activator	Kir21 inh	TRPC4 inh	TRPC4 act	TRPC4 potent	HEK293 MPD ctr-2	HEK293 MPD ctr 2-2	TRPC4/MOR mod	TRPC4/MOR inh 2	TRPC6 block conf	TRPC6 act confirm	others
O=S(=O)(NCCNc1ncc(C(F)(F)F)cc1Cl)C(F)(F)F	-5.3*	i	-0.02	i	i	i	i	i	14%*	32%*	50%*	i
CN(C)CCOC(c1ccccc1)c1ccccc1	i	i	-1.3	i	i	i	·	·	·	·	·	·
C=CCn1c2ccccc2c2nnc(SCCN3CCCCC3)nc21	-8.6*	i	-0.33	i	i	i	·	·	·	·	i	i	TRPC4 spec 2=73%*;TRPC4 spec=-14%*;HEK293 MPD ctr 2-1=i;HEK293 MPD ctr-1=-154%*
CCOC(=O)N1CCN(C(=O)c2ccccc2Oc2ccccc2)CC1	-6.1*	i	-0.09	i	i	i	94%*	i	26%*	i	67%*	·
CCCOc1ccc(C(=O)CCN2CCCCC2)cc1	-5.4*	i	0.87	i	i	i	150%*	i	24%*	i	i	·
COc1ccccc1Nc1ncnc2c1c(C)c(C)n2CCCN(C)C	-5.2*	i	-1.3	i	i	i	-101%*	i	-23%*	74%*	54%*	i
Cc1c(C(=O)OC(C)C(C)C[N+](C)(C)C)oc2ccccc12 (stereo not drawn)	-7.5*	i	-2	i	i	i	i	64%*	i	i	72%*	i
CCOC(=O)C1CCCN(C(=O)c2[nH]c3ccc(OC)cc3c2C)C1 (stereo not drawn)	i	i	0.02	i	i	i	·	·	·	·	·	·
CN(C)CCOC(c1ccccc1)c1ccccc1 (tested in a mixture with another compound)	-5.2*	i	0.1	i	i	i	154%*	i	26%*	34%*	51%*	·
CCOc1ccc(OCc2ccc(C(=O)N3CCCC3)o2)cc1	i	i	0.29	i	i	i	·	·	·	·	·	·
C=CCN1C(=O)/C(=C2/Sc3ccc(OC)cc3N2C)SC1=Nc1cccc(O)c1	i	i	-0.02	i	i	i	·	·	·	·	·	·
COc1ccccc1CNC(=O)N1CCN(S(=O)(=O)c2ccc(C)cc2)CC1	i	i	1.4	i	i	i	·	·	·	·	·	·
Cc1nn(CC(C)C(=O)N2CCN(S(=O)(=O)c3ccc(Cl)cc3)CC2)c(C)c1C (stereo not drawn)	i	i	-2	i	i	i	·	·	·	·	·	·
CCNC(=S)N1CCN(S(=O)(=O)c2ccc(C)c(C)c2)CC1	-5.4*	i	-1.9	i	i	i	i	i	i	i	i	·
CC12CNCC(C)(CN(C(c3ccccc3)c3ccccc3)C1)C2	-5.6*	i	-3	i	i	i	182%*	i	76%*	90%*	i	·
CN(CC(=O)Nc1ccc2c(c1)OCO2)S(=O)(=O)c1cccs1	i	i	0.9	i	i	i	·	·	·	·	·	·
CC(C)[C@H](NC(=O)[C@@H]1Cc2ccccc2CN1C(=O)OC(C)(C)C)C(=O)NCc1ccco1	i	i	-0.76	i	i	i	·	·	·	·	·	·
Cc1nc(N/N=C/c2ccccc2)nc(N(C)c2ccccc2)c1[N+](=O)[O-]	i	i	1.7	i	i	i	·	·	·	·	·	·
CCOc1ccc(C(C)NC(=S)NCc2ccc(F)cc2)cc1 (stereo not drawn)	i	i	1.6	i	i	i	·	·	·	·	·	·
CCOc1ccccc1NC(=O)C1CCN(S(C)(=O)=O)CC1	i	i	1.3	i	i	i	·	·	·	·	·	·
CC(C)c1[nH]nc2c1C(Cc1ccccc1)C(C#N)=C(N)O2 (stereo not drawn)	-6.4*	i	0	i	i	i	i	i	i	i	i	i
COCc1c(C#N)c(NCCc2ccc(F)cc2)nc(C)c1[N+](=O)[O-]	-8*	i	0.34	i	i	i	·	·	·	·	i	i	TRPC4 spec 2=i;TRPC4 spec=i;HEK293 MPD ctr 2-1=i;HEK293 MPD ctr-1=i
Cc1nnc2ccc(-c3cccc(NC(=O)c4ccc(Cl)nc4)c3)nn12	-5.8*	i	0.25	i	i	i	i	i	-16%*	37%*	48%*	i
COc1ccc(CCN(C)C(=O)CSc2nc3ncc(Cl)cc3[nH]2)cc1OC	i	i	0.94	i	i	i	·	·	·	·	·	·
CCN(CC)CCNC(=S)NC(=O)c1cn(-c2ccccc2)nc1-c1ccc(OC)cc1	-5.1*	i	-0.32	i	i	i	i	i	i	58%*	i	i
O=S(=O)(Nc1nc2ccccc2[nH]1)c1ccc(Cl)cc1	-8.7*	i	0.4	i	i	i	·	·	·	·	52%*	i	TRPC4 spec 2=i;TRPC4 spec=i;HEK293 MPD ctr 2-1=i;HEK293 MPD ctr-1=i
